Assay [1] relates to Mus musculus. As to the kind of experiment: Hepatoprotective activity against CCL4-induced liver damage in ICR mouse assessed as […] level per gram of liver at 50 mg/kg, ip dosed 30 mins before and 2 hrs post CCL4 challenge and measured 24 hrs post CCL4 challenge (reference value: 4.8 +/- 0.3 umol/g liver). The class given is functional. The following applies: route intraperitoneal.

The test system of assay [2] is Mus musculus. Nature of the assay: Hepatoprotective activity against CCL4-induced liver damage in ICR mouse assessed as […] level per mg protein at 100 mg/kg, ip dosed 30 mins before and 2 hrs post CCL4 challenge and measured 24 hrs post CCL4 challenge by TBARS detection based spectrophotometry (reference value: 3.2 +/- 0.5 nmol/mg protein). The class given is functional. The following applies: route intraperitoneal.

Assay [3] concerns Mus musculus. As to the kind of experiment: Hepatoprotective activity against CCL4-induced liver damage in ICR mouse assessed as serum AST level at 100 mg/kg, ip dosed 30 mins before and 2 hrs post CCL4 challenge and measured 24 hrs post CCL4 challenge (reference value: 7518 +/- 426 U/L). The class given is functional. The following applies: route intraperitoneal.
In assay [4] the test system is Mus musculus. As to the kind of experiment: Hepatoprotective activity against CCL4-induced liver damage in ICR mouse assessed as reduction in centrizonal necrosis at 100 mg/kg, ip dosed 30 mins before and 2 hrs post CCL4 challenge and measured 24 hrs post CCL4 challenge by hematoxylin-eosin staining based method. The class given is functional, organism-based. Also noted: dose 100 mg/kg. The gist of the method: (§1)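 Left liver lobe fixed in 10% neutral-buffered formalin, paraffin-embedded, cut at 5 μm and stained with H&E. Scored blind for portal inflammation, hepatocellular necrosis and inflammatory infiltration across 100 random nonconsecutive fields. Male ICR mice; CCl4 20 μL/kg ip in olive oil; tissue taken at 24 h.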

Assay [5] relates to Mus musculus. As to the kind of experiment: Hepatoprotective activity against CCL4-induced liver damage in ICR mouse assessed as serum AST level at 50 mg/kg, ip dosed 30 mins before and 2 hrs post CCL4 challenge and measured 24 hrs post CCL4 challenge (reference value: 7518 +/- 426 U/L). The class given is functional. The following applies: route intraperitoneal.
In assay [6] the test system is Mus musculus. As to the kind of experiment: Hepatoprotective activity against CCL4-induced liver damage in ICR mouse assessed as reduction in CCL-induced TNFalpha production at 100 mg/kg, ip dosed 30 mins before and 2 hrs post CCL4 challenge and measured 24 hrs post CCL4 challenge by ELISA. The class given is functional, organism-based. Also noted: dose 100 mg/kg. The method, boiled down: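 Serum TNF-α measured by commercial ELISA on abdominal aortic blood drawn 24 h after ip CCl4 (20 μL/kg in olive oil). Male ICR mice, 10 per group, fasted 16 h; saline vehicle ip; mean ± SEM.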
On the technique in general: In an ELISA, binding on a coated surface is turned into a signal by an enzyme label.

The test system of assay [7] is Mus musculus. As to the kind of experiment: Hepatoprotective activity against CCL4-induced liver damage in ICR mouse assessed as increase in CCL-induced nuclear Nrf2 protein level at 100 mg/kg, ip dosed 30 mins before and 2 hrs post CCL4 challenge and measured 24 hrs post CCL4 challenge by Western blot. The class given is functional, organism-based. More on the design: dose 100 mg/kg. The gist of the method:
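Nuclear proteins were extracted from fresh liver with NE-PER, and 15 μg per lane was immunoblotted: nitrocellulose, 1 h milk block, primary antibody overnight at 4 °C, ECL, densitometry. Male ICR mice (25–30 g), 10 per group, fasted 16 h; CCl4 20 μL/kg ip in olive oil; sampled 24 h later.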
For orientation: A western blot detects proteins with antibodies after separation by electrophoresis.

The subject of assay [8] is Mus musculus. Nature of the assay: Hepatoprotective activity against CCL4-induced liver damage in ICR mouse assessed as serum ALT level at 100 mg/kg, ip dosed 30 mins before and 2 hrs post CCL4 challenge and measured 24 hrs post CCL4 challenge (reference value: 10229 +/- 918 U/L). The class given is functional. The following applies: route intraperitoneal.
Assay [9] has as its system Mus musculus. As to the kind of experiment: Hepatoprotective activity against CCL4-induced liver damage in ICR mouse assessed as reduction in CCL-induced COX2 mRNA expression at 100 mg/kg, ip dosed 30 mins before and 2 hrs post CCL4 challenge and measured 24 hrs post CCL4 challenge by RT-PCR. More on the design: dose 100 mg/kg. The class given is functional, organism-based. The gist of the method:
(§2)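 Liver total RNA (Chomczynski–Sacchi), oligo(dT) primed reverse transcription, then PCR with 10 μM primers. Cycling was 94/56/72 °C, 30 s each, for 35 cycles (COX-2) or 30 cycles (HO-1), and 94/60/72 °C for 35 cycles (iNOS), with β-actin at 25 cycles. Products were run on 1.5% agarose and stained with ethidium bromide. Male ICR mice, 10 per group, fasted 16 h.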

The subject of assay [10] is Mus musculus. As to the kind of experiment: Hepatoprotective activity against CCL4-induced liver damage in ICR mouse assessed as reduction in CCL-induced COX2 protein expression at 100 mg/kg, ip dosed 30 mins before and 2 hrs post CCL4 challenge and measured 24 hrs post CCL4 challenge by Western blot. The class given is functional, organism-based. Also noted: dose 100 mg/kg.

The test system of assay [11] is Mus musculus. Nature of the assay: Hepatoprotective activity against CCL4-induced liver damage in ICR mouse assessed as liver MDA level per mg protein at 50 mg/kg, ip dosed 30 mins before and 2 hrs post CCL4 challenge and measured 24 hrs post CCL4 challenge by TBARS detection based spectrophotometry (reference value: 3.2 +/- 0.5 nmol/mg protein). The conditions noted are these: route intraperitoneal.

Assay [12] deals with Mus musculus. Nature of the assay: Hepatoprotective activity against CCL4-induced liver damage in ICR mouse assessed as reduction in portal inflammation at 100 mg/kg, ip dosed 30 mins before and 2 hrs post CCL4 challenge and measured 24 hrs post CCL4 challenge by hematoxylin-eosin staining based method. The class given is functional, organism-based. Also noted: dose 100 mg/kg. The method, boiled down: as §1

Assay [13] has as its system Mus musculus. As to the kind of experiment: Hepatoprotective activity against CCL4-induced liver damage in ICR mouse assessed as serum ALT level at 50 mg/kg, ip dosed 30 mins before and 2 hrs post CCL4 challenge and measured 24 hrs post CCL4 challenge (reference value: 10229 +/- 918 U/L). The class given is functional. The following applies: route intraperitoneal.
Assay [14] has as its system Mus musculus. Nature of the assay: Hepatoprotective activity against CCL4-induced liver damage in ICR mouse assessed as […] level per gram of liver at 100 mg/kg, ip dosed 30 mins before and 2 hrs post CCL4 challenge and measured 24 hrs post CCL4 challenge (reference value: 4.8 +/- 0.3 umol/g liver). The following applies: route intraperitoneal. The class given is functional.

The test system of assay [15] is Mus musculus. As to the kind of experiment: Hepatoprotective activity against CCL4-induced liver damage in ICR mouse assessed as serum AST level at 200 mg/kg, ip dosed 30 mins before and 2 hrs post CCL4 challenge and measured 24 hrs post CCL4 challenge (reference value: 7518 +/- 426 U/L). The class given is functional. The following applies: route intraperitoneal.

The subject of assay [16] is Mus musculus. As to the kind of experiment: Hepatoprotective activity against CCL4-induced liver damage in ICR mouse assessed as […] level per gram of liver at 200 mg/kg, ip dosed 30 mins before and 2 hrs post CCL4 challenge and measured 24 hrs post CCL4 challenge (reference value: 4.8 +/- 0.3 umol/g liver). The class given is functional. The conditions noted are these: route intraperitoneal.

In assay [17] the test system is Mus musculus. Nature of the assay: Hepatoprotective activity against CCL4-induced liver damage in ICR mouse assessed as reduction in CCL-induced iNOS protein expression at 100 mg/kg, ip dosed 30 mins before and 2 hrs post CCL4 challenge and measured 24 hrs post CCL4 challenge by Western blot. The class given is functional, organism-based. Also noted: dose 100 mg/kg.

Assay [18] relates to Mus musculus. Nature of the assay: Hepatoprotective activity against CCL4-induced liver damage in ICR mouse assessed as […] level per mg protein at 200 mg/kg, ip dosed 30 mins before and 2 hrs post CCL4 challenge and measured 24 hrs post CCL4 challenge by TBARS detection based spectrophotometry (reference value: 3.2 +/- 0.5 nmol/mg protein). The class given is functional. The following applies: route intraperitoneal.

For assay [19], the system named is Mus musculus. As to the kind of experiment: Hepatoprotective activity against CCL4-induced liver damage in ICR mouse assessed as augmentation of CCL-induced HO-1 mRNA expression at 100 mg/kg, ip dosed 30 mins before and 2 hrs post CCL4 challenge and measured 24 hrs post CCL4 challenge by RT-PCR. Also noted: dose 100 mg/kg. The class given is functional, organism-based. The method, boiled down:
as §2

Assay [20] concerns Mus musculus. As to the kind of experiment: Hepatoprotective activity against CCL4-induced liver damage in ICR mouse assessed as augmentation of CCL-induced HO-1 protein expression at 100 mg/kg, ip dosed 30 mins before and 2 hrs post CCL4 challenge and measured 24 hrs post CCL4 challenge by Western blot. The class given is functional, organism-based. More on the design: dose 100 mg/kg.

For assay [21], the system named is Mus musculus. As to the kind of experiment: Hepatoprotective activity against CCL4-induced liver damage in ICR mouse assessed as reduction in CCL-induced iNOS mRNA expression at 100 mg/kg, ip dosed 30 mins before and 2 hrs post CCL4 challenge and measured 24 hrs post CCL4 challenge by RT-PCR. The class given is functional, organism-based. Also noted: dose 100 mg/kg. The method, boiled down: as §2

Assay [22] has as its system Mus musculus. Nature of the assay: Hepatoprotective activity against CCL4-induced liver damage in ICR mouse assessed as serum ALT level at 200 mg/kg, ip dosed 30 mins before and 2 hrs post CCL4 challenge and measured 24 hrs post CCL4 challenge (reference value: 10229 +/- 918 U/L). The class given is functional. The following applies: route intraperitoneal.
Assay [23] concerns Mus musculus. Nature of the assay: Hepatoprotective activity against CCL4-induced liver damage in ICR mouse assessed as reduction in Kupffer cell hyperplasia at 100 mg/kg, ip dosed 30 mins before and 2 hrs post CCL4 challenge and measured 24 hrs post CCL4 challenge by hematoxylin-eosin staining based method. Also noted: dose 100 mg/kg. The class given is functional, organism-based. The gist of the method: as §1

Structures are written as SMILES. Calls of active or inactive are those of the source. The calls are words filed in the database; no cut-off is given here.

As for `O=c1c(O[C@@H]2O[C@H](CO)[C@H](O)[C@H](O)[C@H]2O)c(-c2ccc(O)c(O)c2)oc2cc(O)cc(O)c12` [HYPEROSIDE], the Activity in [1] came to 6.1 µmol; in [2], 1.5 nmol; in assay [3] it was 5488 U/L; in [5] it was 6820 U/L; in assay [8] it was 7134 U/L; in assay [11], 2.4 nmol. The Activity in [13] worked out at 10740 U/L; in [14] it was 5.2 µmol; in assay [15], 5382 U/L; in assay [16], 6 µmol; in assay [18], 1.4 nmol; in assay [22], 7055 U/L. The result in assay [4], in [6], in assay [7], in assay [9], in assay [10] and in assay [12] was Active. In addition, the outcome in assay [17], in assay [19], in assay [20], in [21] and in assay [23] was Active.

(Values after ChEMBL document CHEMBL2146427, “Protective effects of hyperoside against carbon tetrachloride-induced liver damage in mice” (2011).)
